Compound activity: PubChem BioAssay, several laboratories
GPR7 antag: antagonists of human GPR7 (neuropeptides B/W receptor 1); inhibition, % at 4.4 µM; AID 1861; P48145; 290,000 compounds, 1.1% hits; GPR7-expressing cells, fluorescence antagonist assay; in the data active = inhibition above about 16%, passing the limit was not always enough;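 note: cells stimulated with the agonist NPW; 0% = agonist with vehicle and 100% = vehicle without agonist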
Target sequence (P48145 whole entry, looked up): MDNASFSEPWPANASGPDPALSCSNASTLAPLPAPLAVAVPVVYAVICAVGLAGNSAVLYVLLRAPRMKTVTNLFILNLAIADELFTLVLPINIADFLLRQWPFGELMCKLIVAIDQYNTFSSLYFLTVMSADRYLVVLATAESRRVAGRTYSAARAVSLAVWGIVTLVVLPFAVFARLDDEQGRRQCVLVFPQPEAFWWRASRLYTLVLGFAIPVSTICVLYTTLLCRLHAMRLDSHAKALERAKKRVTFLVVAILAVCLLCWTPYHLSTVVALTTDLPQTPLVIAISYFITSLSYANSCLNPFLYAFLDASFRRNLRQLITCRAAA
zfTRPN1 agonist: zebrafish TRPN1 (NompC) channel agonism | HEK293 zebrafish TRPN1-YFP, Fluo-8 calcium fluorescence; 100% = response to 87 µM carbachol | AID 1424 | 220,000 compounds, 0.18% hits | activation, % at 3 µM;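 active = activation above its plate's cutoff, the mean activation of test wells on that plate plus 3 SD, cut at about 19% in these data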;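 note: 0% = DMSO alone and 100% = 87 µM carbachol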
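Control set: carbachol 87 µM as high control, DMSO as low control; system: HEK293 stable line with zebrafish TRPN1-YFP; read-out: % activation versus carbachol response; detection: intracellular calcium fluorescence with Fluo-8; doses: single test compound dose, 3 µM nominal, 0.3% DMSO; schedule: dye 1 h 37 °C plus 30 min RT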
TAAR1 antag: antagonists of human TAAR1; CHO RD-HGA16 TAAR1, Fluo-8 calcium fluorescence, antagonist; inhibition, % at 3 µM; 360,000 compounds, 1.5% hits;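 active = inhibition above a per-plate cutoff, the mean inhibition of test compounds on that plate plus 3 SD, cut at about 49% in these data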;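 note: 0% = DMSO plus EC80 beta-PEA response and 100% = DMSO alone without agonist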
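Material: RD-HGA16 CHO cells with stable hTAAR1 and Gα16; Dosing: single nominal final test compound concentration of 3 µM; Schedule: seeding 17-24 h prior, 75-min 37 °C, 30-min RT dye loading; Detection: kinetic Fluo-8 calcium fluorescence measurement; Measure: % inhibition from peak post-agonist over basal fluorescence ratio; Benchmarks: vehicle and agonist controls.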
LANA-H2B inh: blocks KSHV LANA binding to histone H2A/H2B. 320,000 compounds, 0.6% hits. Q9QR71. inhibition, % (no concentration beside the values). cell-free LANA-H2A/H2B peptide, fluorescence polarization; in the data active = inhibition mostly above about 10%, no sharp cut-off; inactive = mostly below about 6.7%
TAAR1 agonist: agonists of human TAAR1; Q96RJ0; CHO RD-HGA16 TAAR1, Fluo-8 calcium fluorescence; vehicle wells 0%, saturating PEA agonist 100%; activation, % at 3 µM; 360,000 compounds, 0.99% hits;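 active = activation above the mean activation of all test compounds in the run plus 3 SD, cut at about 38% in these data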
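System: CHO-derived RD-HGA16 cells with stable Gα16 and human TAAR1 / Times: 17-24 h plating, Fluo-8 75 min 37 °C, 30 min RT / Technique: calcium-sensitive Fluo-8 signal, excitation 470-495, emission 515-575 nm / Measure: % activation relative to PEA EC100 response / Benchmarks: DMSO and PEA EC100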
TRPML3 agonist: agonists of human TRPML3 channel; activation, % at 3 µM; Q8TDD5; HEK293 TRPML3-YFP, Fluo-8 calcium fluorescence; 100% = the carbachol control signal; 220,000 compounds, 0.29% hits; AID 1448;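 active = activation above its plate's cutoff, the mean activation of the plate's test wells plus 3 SD, cut at about 12% in these data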;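 note: 0% = DMSO only wells and 100% = carbachol wells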
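Material: TRPML3-YFP stable HEK293 cells | Dosing: One concentration, 3 µM nominal, 0.3% DMSO | Timing: 125 s total fluorescence read per well | Technique: Fluo-8 calcium dye fluorescence, ex 470-495, em 515-575 nm | Measure: Percent activation from peak-to-basal fluorescence ratio, scaled between DMSO and carbachol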
TAAR1 ag conf: human TAAR1 agonism, confirmed. shares compounds with TAAR1 agonist. CHO RD-HGA16 TAAR1, Fluo-8 calcium fluorescence; scaled: DMSO 0%, maximal phenethylamine 100%. activation, % at 3 µM. 2,400 compounds, 82% hits;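 active = activation above a cutoff set at the run's mean compound activation plus 3 SD, cut at about 39% in these data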
Ga16 nonsel ag: nonselective agonism, TAAR1 counter-screen. shares compounds with TAAR1 agonist. CHO-Ga16 parental, Fluo-8 calcium fluorescence; normalized to maximal ATP response, DMSO zero. activation, % at 3 µM. 2,400 compounds, 50% hits. AID 651787;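 active = activation above the run cutoff, the mean activation over all tested wells plus 3 SD, cut at about 12% in these data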;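 note: 0% = DMSO wells and 100% = maximal ATP response on the peak over basal ratio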
TAAR1 desens: human TAAR1 agonist that also desensitizes the receptor | AID 651951 | 2,400 compounds, 46% hits | CHO RD-HGA16 hTAAR1, Fluo-8 calcium, beta-PEA response inhibition | shares compounds with TAAR1 agonist | inhibition, % at 3 µM;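 active = inhibition above the run cutoff, the mean inhibition of all test compounds plus 3 SD, cut at about 49% in these data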;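 note: beta-PEA stimulus applied at its EC80; loss of beta-PEA calcium signal after compound pretreatment read as receptor desensitization; 0% = DMSO with beta-PEA at EC80 and 100% = DMSO alone without agonist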
Ga16 nonsel ant: nonselective Ga16 antagonist in TAAR1 agonist counter-screen; shares compounds with TAAR1 agonist; CHO-Ga16 ATP-induced calcium, Fluo-8 fluorescence; inhibition, % at 3 µM; 2,400 compounds, 39% hits; AID 651952;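 active = inhibition above the plate's mean compound inhibition plus 3 SD, computed per plate, cut at about 22% in these data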;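 note: 0% = EC80 ATP with DMSO and 100% = DMSO wells without ATP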
The depositor's hits bear a star; · = no result given. This is a sample that favours compounds with a hit; in the whole collection about 3.4% have one here.

SMILES	GPR7 antag	zfTRPN1 agonist	TAAR1 antag	LANA-H2B inh	TAAR1 agonist	TRPML3 agonist	TAAR1 ag conf	Ga16 nonsel ag	TAAR1 desens	Ga16 nonsel ant
NC(c1csc(Nc2ccc(C(F)(F)F)cn2)n1)C1CCCCC1 (centres undefined)	·	·	20	·	76*	·	75*	43*	60*	55*
Cc1c(C(=O)NCc2cccc(C(F)(F)F)c2)sc(=O)n1Cc1cccc(F)c1	·	·	-10	·	4	·	·	·	·	·
COc1ccc(N(CC(=O)N2CCc3ccccc3C2)S(C)(=O)=O)cc1OC	-4	0	-8	1	51*	0	28	3	4	9
O=C(COC(=O)c1ccccc1Nc1ccc(SC(F)F)cc1)NC1CC1	-9	0	18	3	2	0	·	·	·	·
C/C(NCCc1ccc(O)cc1)=C1/CCOC1=O	·	·	83*	·	83*	·	91*	3	69*	-6
COc1cccc(CNCC(O)COc2ccc(C(=O)c3ccccc3)cc2)c1 (centres undefined)	4	·	14	0	23	·	·	·	·	·
CCOC(=O)C(NC(=O)CC)(N1CCc2ccccc2C1)C(F)(F)F (centres undefined)	2	2	96*	1	93*	0	111*	1	98*	10
COC(=O)C1=C(C)N(Cc2ccc(C(F)(F)F)cc2)C(=NCc2ccccc2C(F)(F)F)NC1c1ccccc1C(F)(F)F (centres undefined)	·	·	-21	·	2	·	·	·	·	·
COC(=O)c1cc2c(c3c4cc(OC)ccc4n(S(=O)(=O)c4cccc(C)c4)c13)C(=O)N(C)C2	·	·	-13	·	-2	·	·	·	·	·
CCCCCc1ccc(OCCCC[n+]2cccc(C)c2)c(CCCCC)c1	34*	-2	-2	3	60*	-1	76*	53*	52*	39*
COC(=O)Cc1nnn2c1[C@H](C)[C@H](c1ccccc1Br)OC[C@H](C)C2	·	·	-4	·	-2	·	·	·	·	·
Cc1ccc(-c2nc(NC(=O)c3nn(C)cc3[N+](=O)[O-])sc2C)cc1	-1	0	0	0	0	0	·	·	·	·
O=C(CCCN1CCN(c2ccccc2)CC1)c1ccc(F)cc1	·	·	-33	·	1	·	·	·	·	·
Cc1cccc(C(=O)NC(=S)NNC(=O)Cc2ccccc2)c1	-17	-1	64*	0	119*	0	121*	89*	74*	45*
O=c1[nH]ncc(N/N=C\c2ccc(O)cc2O)c1Cl	-18	0	30	-2	73*	0	80*	1	67*	9
O=C(CN1C(=O)NC2(CCCC2)C1=O)NCc1ccc(Cl)cc1	·	·	-2	-3	5	·	·	·	·	·
N=C1/C(=C\c2coc3ccccc3c2=O)C(=O)N=C2SC(c3ccncc3)=NN12	0	61*	104*	-23	174*	34*	81*	87*	88*	78*
O=C(Nc1ccc(F)cc1)C(Sc1nc2ccccc2[nH]1)c1ccccc1 (centres undefined)	-18	-2	17	-3	3	0	·	·	·	·
COc1cc(/C=C2\SC(=S)N(CC(=O)Nc3ccccn3)C2=O)cc(OC)c1OC	-5	1	4	-3	87*	1	114*	67*	64*	30*
O=C(Nc1ccc(F)cc1)Nc1cccnc1	3	·	-4	6	64*	·	81*	6	48	5
O=C(Nc1nccs1)c1nc[nH]c1C(=O)N1CCc2ccccc2C1	·	·	82*	-2	82*	·	103*	4	94*	8
